What was measured:
[1] = target: T1, Glucocorticoid receptor (Homo sapiens) (UniProt P04150); assay: Transactivation of glucocorticoid receptor ligand binding domain (unknown origin) transfected in human HeLa cells assessed as activation of NP-1 by GAL4 luciferase reporter gene assay relative to dexamethasone; assay type: cell-based
T1 sequence (whole entry): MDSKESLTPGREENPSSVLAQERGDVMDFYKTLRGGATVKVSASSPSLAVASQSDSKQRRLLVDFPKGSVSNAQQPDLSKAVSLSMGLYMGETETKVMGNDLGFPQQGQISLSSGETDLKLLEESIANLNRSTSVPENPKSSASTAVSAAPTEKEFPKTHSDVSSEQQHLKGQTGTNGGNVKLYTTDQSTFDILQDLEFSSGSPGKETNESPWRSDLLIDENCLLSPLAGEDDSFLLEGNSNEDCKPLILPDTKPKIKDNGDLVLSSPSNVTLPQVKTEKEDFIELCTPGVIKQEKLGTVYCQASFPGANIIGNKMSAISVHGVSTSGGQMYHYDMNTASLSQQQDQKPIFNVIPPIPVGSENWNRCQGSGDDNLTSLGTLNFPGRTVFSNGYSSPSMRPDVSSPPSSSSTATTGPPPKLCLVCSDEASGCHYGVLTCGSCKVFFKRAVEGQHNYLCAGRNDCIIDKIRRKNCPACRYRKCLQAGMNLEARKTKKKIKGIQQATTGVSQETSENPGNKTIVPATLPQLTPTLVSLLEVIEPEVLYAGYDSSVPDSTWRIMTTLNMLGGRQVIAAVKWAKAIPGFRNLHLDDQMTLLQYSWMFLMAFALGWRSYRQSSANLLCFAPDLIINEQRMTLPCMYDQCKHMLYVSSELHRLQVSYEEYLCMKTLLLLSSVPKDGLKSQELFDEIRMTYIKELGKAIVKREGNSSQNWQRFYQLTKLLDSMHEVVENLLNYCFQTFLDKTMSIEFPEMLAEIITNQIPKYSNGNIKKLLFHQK
Summary of the method: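 HeLa line (NP-1) stably transfected with a GR ligand binding domain chimera in a GAL4 luciferase reporter system, run in agonist mode. Direct GR-LBD activation read as increased luciferase activity. Means of two or more experiments in triplicate.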

Androgen receptor = target: T2, Androgen receptor (Homo sapiens, UniProt P10275); assay: Binding affinity to androgen receptor (unknown origin) by fluorescence polarization assay
T2 sequence (P10275 whole entry): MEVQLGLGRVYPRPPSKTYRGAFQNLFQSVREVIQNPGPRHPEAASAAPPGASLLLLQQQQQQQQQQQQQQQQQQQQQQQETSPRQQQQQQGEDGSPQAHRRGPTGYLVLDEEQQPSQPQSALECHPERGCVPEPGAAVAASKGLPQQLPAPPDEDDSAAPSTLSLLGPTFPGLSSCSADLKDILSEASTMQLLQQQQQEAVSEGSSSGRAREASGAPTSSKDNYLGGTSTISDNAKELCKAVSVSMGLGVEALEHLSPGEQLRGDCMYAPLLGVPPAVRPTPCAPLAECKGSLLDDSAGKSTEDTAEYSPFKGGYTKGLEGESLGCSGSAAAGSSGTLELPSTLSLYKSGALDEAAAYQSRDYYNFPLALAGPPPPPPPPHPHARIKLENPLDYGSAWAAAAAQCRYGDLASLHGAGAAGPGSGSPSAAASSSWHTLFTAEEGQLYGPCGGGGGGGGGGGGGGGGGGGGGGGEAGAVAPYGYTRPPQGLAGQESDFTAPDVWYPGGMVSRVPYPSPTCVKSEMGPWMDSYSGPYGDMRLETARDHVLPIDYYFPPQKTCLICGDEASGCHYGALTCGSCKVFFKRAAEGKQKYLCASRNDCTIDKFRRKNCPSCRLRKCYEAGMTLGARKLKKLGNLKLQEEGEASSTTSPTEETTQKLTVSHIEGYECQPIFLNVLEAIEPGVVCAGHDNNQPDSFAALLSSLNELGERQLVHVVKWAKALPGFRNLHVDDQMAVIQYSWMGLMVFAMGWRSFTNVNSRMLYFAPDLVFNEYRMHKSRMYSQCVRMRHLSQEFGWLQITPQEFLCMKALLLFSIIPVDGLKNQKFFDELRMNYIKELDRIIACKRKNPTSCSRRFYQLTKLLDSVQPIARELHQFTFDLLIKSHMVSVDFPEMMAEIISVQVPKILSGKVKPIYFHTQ
Summary of the method: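 Fluorescence polarization competition between test compound and a fluorescently labeled ligand for full-length receptor or its ligand binding domain. IC50 from a four-parameter logistic fit of the polarization signal, converted to Ki with Cheng–Prusoff […]. Means of duplicate experiments.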

Glucocorticoid receptor = target: T3, Glucocorticoid receptor (Homo sapiens, UniProt P04150); assay: Binding affinity to glucocorticoid receptor (unknown origin) by fluorescence polarization assay
T3 sequence (P04150 whole entry): T1 sequence (whole entry)

[2] = target: T4, Mineralocorticoid receptor (Homo sapiens, UniProt P08235); assay: Agonist activity at mineralocorticoid receptor in human A549 cells; assay type: cell-based
T4 sequence (P08235 whole entry): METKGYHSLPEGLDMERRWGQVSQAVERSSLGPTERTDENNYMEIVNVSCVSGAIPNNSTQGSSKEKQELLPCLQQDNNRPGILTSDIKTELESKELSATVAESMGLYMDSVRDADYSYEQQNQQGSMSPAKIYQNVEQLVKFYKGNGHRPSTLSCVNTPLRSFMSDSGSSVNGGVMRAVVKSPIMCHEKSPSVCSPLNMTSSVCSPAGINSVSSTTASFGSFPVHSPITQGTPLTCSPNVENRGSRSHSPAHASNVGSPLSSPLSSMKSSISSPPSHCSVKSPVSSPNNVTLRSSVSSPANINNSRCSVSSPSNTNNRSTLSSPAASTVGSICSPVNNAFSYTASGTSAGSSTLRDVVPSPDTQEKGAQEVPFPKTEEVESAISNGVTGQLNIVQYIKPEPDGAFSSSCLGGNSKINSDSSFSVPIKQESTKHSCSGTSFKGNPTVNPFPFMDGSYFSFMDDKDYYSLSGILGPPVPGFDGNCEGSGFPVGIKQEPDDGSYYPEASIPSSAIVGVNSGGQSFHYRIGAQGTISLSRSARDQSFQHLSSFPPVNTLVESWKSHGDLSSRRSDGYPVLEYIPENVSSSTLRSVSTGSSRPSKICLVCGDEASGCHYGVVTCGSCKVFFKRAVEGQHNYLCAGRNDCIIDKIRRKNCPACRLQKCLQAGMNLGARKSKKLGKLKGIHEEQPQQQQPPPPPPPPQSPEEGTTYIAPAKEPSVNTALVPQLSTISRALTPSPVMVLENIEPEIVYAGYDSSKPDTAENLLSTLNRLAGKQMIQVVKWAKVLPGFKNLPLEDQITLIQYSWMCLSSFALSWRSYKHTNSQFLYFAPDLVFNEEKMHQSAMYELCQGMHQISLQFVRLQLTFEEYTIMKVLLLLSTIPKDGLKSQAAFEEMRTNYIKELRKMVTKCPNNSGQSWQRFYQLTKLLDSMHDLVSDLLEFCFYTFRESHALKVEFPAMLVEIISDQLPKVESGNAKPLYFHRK
Summary of the method: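 Cellular agonist assay in an A549 line with aldosterone as positive control. EC50 taken relative to % maximal efficacy. Means of duplicate experiments.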

Efficacy [1]	Ki (Androgen receptor)	Ki (Glucocorticoid receptor)	EC50 [2]	SMILES
106%	> 25000 nM	5.1 nM	> 5000 nM	CC(C)(C(=O)Nc1nncs1)[C@@H](c1ccccc1)c1ccc2c(cnn2-c2ccc(F)cc2)c1
	> 25000 nM	6.7 nM	> 5000 nM	CC(C)(C(=O)Nc1nncs1)[C@H](c1ccccc1)c1ccc2c(cnn2-c2ccc(F)cc2)c1

From ChEMBL document CHEMBL2424628, “Discovery of potent and selective nonsteroidal indazolyl amide glucocorticoid receptor agonists” (Bioorg Med Chem Lett, 2013)
